The source of these data is ChEMBL document CHEMBL4152306, “Synthesis and biological evaluation of new coumarins bearing 2,4-diaminothiazole-5-carbonyl moiety” (Eur J Med Chem, 2018).

In brackets after ≈: the same amount, converted by molar mass.

Test [1] is described as follows: Antioxidant activity assessed as ferric ion reduction by measuring FeSO4 equivalents reducing Fe3+-TPTZ to Fe2+-TPTZ at 20 ug/ml after 25 mins by FRAP assay. The class given is functional. The gist of the method:
(§1)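 FRAP reagent: 10 mM TPTZ in 40 mM HCl, 20 mM FeCl3·6H2O and 300 mM acetate buffer pH 3.6 (1:1:10). 20 µl sample (tested 5 to 100 µg/ml) mixed with 150 µl reagent, incubated 37°C for 25 min, absorbance at 593 nm. Values as µM FeSO4·7H2O equivalents from calibration curve; ascorbic acid as standard.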

Test [2] can be described thus: Antioxidant activity assessed as ferric ion reduction by measuring FeSO4 equivalents reducing Fe3+-TPTZ to Fe2+-TPTZ at 100 ug/ml after 25 mins by FRAP assay. The format is functional. A digest of the protocol:
as §1

Test [3] can be described thus: Antioxidant activity assessed as DPPH radical scavenging activity incubated for 30 mins under dark condition by spectrophotometric method. The format is functional. The gist of the method: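 Test compounds dissolved in DMSO; 20 µl sample mixed with 250 µl DPPH in methanol (working solution diluted from 0.5 mM methanolic stock to absorbance […] at 517 nm). Kept 30 min at room temperature in dark, absorbance read at 517 nm against compound-free control; ascorbic acid standard. Triplicates; % inhibition from control vs sample absorbance; IC50 reported.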
(DPPH is a stable violet radical that fades when it is reduced.)

In test [4] the test system is MCF7. Briefly: Cytotoxicity against human MCF7 cells assessed as inhibition of cell proliferation after 48 hrs by MTT assay. Conditions: MCF7, 48 h. The format is functional, cell-based. The gist of the method: (§2)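 Cells seeded at 8 × 10³ per well in complete medium, incubated overnight at 37°C, 5% CO2, then exposed to a range of compound concentrations (DMSO solutions; 0.1% DMSO negative control, etoposide positive control) for 48 h at 37°C. Viability by MTT, absorbance 570 nm. IC50 from dose-response curves, mean ± SE of at least three independent experiments.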

Test [5] in a line: Antioxidant activity assessed as ferric ion reduction by measuring FeSO4 equivalents reducing Fe3+-TPTZ to Fe2+-TPTZ at 10 ug/ml after 25 mins by FRAP assay. The format is functional. The gist of the method: as §1
Test [6] can be described thus: Antioxidant activity assessed as ferric ion reduction by measuring FeSO4 equivalents reducing Fe3+-TPTZ to Fe2+-TPTZ at 40 ug/ml after 25 mins by FRAP assay. The format is functional. A digest of the protocol: as §1
A further test deals with SW480. Briefly: Cytotoxicity against human SW480 cells assessed as inhibition of cell proliferation after 48 hrs by MTT assay. Conditions: SW480, 48 h. The format is functional, cell-based. The gist of the method: as §2
A general note: Formazan colour is commonly taken as a measure of viable cells.

The test system of a further test is HepG2. Briefly: Cytotoxicity against human HepG2 cells assessed as inhibition of cell proliferation after 48 hrs by MTT assay. The note with it: HepG2, 48 h. The class given is functional, cell-based. The gist of the method:
as §2

The nature of test [7]: Antioxidant activity assessed as ferric ion reduction by measuring FeSO4 equivalents reducing Fe3+-TPTZ to Fe2+-TPTZ at 80 ug/ml after 25 mins by FRAP assay. The format is functional. A digest of the protocol:
as §1

Test [8] is described as follows: Antioxidant activity assessed as ferric ion reduction by measuring FeSO4 equivalents reducing Fe3+-TPTZ to Fe2+-TPTZ at 5 ug/ml after 25 mins by FRAP assay. The class given is functional. A digest of the protocol: as §1
Test [9] deals with MCF7. Briefly: Induction of apoptosis in human MCF7 cells assessed as early apoptotic cells at IC50 after 48 hrs by Annexin-V-FITC/propidium iodide staining based flow cytometry (reference value: 8.16%). The format is functional. A digest of the protocol:
(§3)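 MCF-7 cells seeded in 6-well plates, incubated overnight at 37 °C, 5% CO2, treated 48 h; untreated cells as negative control, etoposide as standard. Cells trypsinized, PBS-washed twice, pelleted at 1200 rpm, resuspended in 500 µl binding buffer with 5 µl each Annexin V-FITC and PI, 5–15 min at room temperature in dark, then flow cytometry.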
Background: Flow cytometry measures light scatter and fluorescence of single cells or particles in a stream.

Test [10] has as its system MCF7. Briefly: Induction of apoptosis in human MCF7 cells assessed as late apoptotic cells at 11.2 ug/ml after 48 hrs by Annexin-V-FITC/propidium iodide staining based flow cytometry (reference value: 15.6%). The class given is functional. A digest of the protocol:
as §3

The subject of test [11] is MCF7. Briefly: Cell cycle arrest in human MCF7 cells assessed as accumulation at G1 phase at 11.2 ug/ml after 48 hrs by propidium iodide staining based flow cytometry (reference value: 68.58%). The format is functional.
Test [12] has as its system MCF7. Briefly: Cell cycle arrest in human MCF7 cells assessed as accumulation at S phase at 11.2 ug/ml after 48 hrs by propidium iodide staining based flow cytometry (reference value: 26.04%). The class given is functional.
Test [13] deals with MCF7. Briefly: Cell cycle arrest in human MCF7 cells assessed as accumulation at G1 phase at 7.5 ug/ml after 48 hrs by propidium iodide staining based flow cytometry (reference value: 68.58%). The format is functional.
For test [14], the system named is MCF7. Briefly: Cell cycle arrest in human MCF7 cells assessed as accumulation at S phase at 7.5 ug/ml after 48 hrs by propidium iodide staining based flow cytometry (reference value: 26.04%). The format is functional.
Test [15] deals with MCF7. Briefly: Induction of apoptosis in human MCF7 cells assessed as necrotic cells at 11.2 ug/ml after 48 hrs by Annexin-V-FITC/propidium iodide staining based flow cytometry (reference value: 5.79%). The format is functional. A digest of the protocol:
as §3

Test [16] relates to MCF7. Briefly: Induction of apoptosis in human MCF7 cells assessed as live cells at 11.2 ug/ml after 48 hrs by Annexin-V-FITC/propidium iodide staining based flow cytometry (reference value: 70.5%). The format is functional. The gist of the method:
as §3

Test [17] has as its system MCF7. Briefly: Induction of apoptosis in human MCF7 cells assessed as live cells at IC50 after 48 hrs by Annexin-V-FITC/propidium iodide staining based flow cytometry (reference value: 70.5%). The class given is functional. A digest of the protocol:
as §3

Test [18] deals with MCF7. Briefly: Cell cycle arrest in human MCF7 cells assessed as accumulation at G2 phase at 7.5 ug/ml after 48 hrs by propidium iodide staining based flow cytometry (reference value: 13.24%). The format is functional.
Test [19] concerns MCF7. Briefly: Induction of apoptosis in human MCF7 cells assessed as early apoptotic cells at 7.5 ug/ml after 48 hrs by Annexin-V-FITC/propidium iodide staining based flow cytometry (reference value: 8.16%). The class given is functional. The gist of the method:
as §3

Test [20] has as its system MCF7. Briefly: Induction of apoptosis in human MCF7 cells assessed as early apoptotic cells at 11.2 ug/ml after 48 hrs by Annexin-V-FITC/propidium iodide staining based flow cytometry (reference value: 8.16%). The class given is functional. A digest of the protocol:
as §3

Test [21] deals with MCF7. Briefly: Induction of apoptosis in human MCF7 cells assessed as late apoptotic cells at 7.5 ug/ml after 48 hrs by Annexin-V-FITC/propidium iodide staining based flow cytometry (reference value: 15.6%). The format is functional. A digest of the protocol:
as §3

For test [22], the system named is MCF7. Briefly: Induction of apoptosis in human MCF7 cells assessed as necrotic cells at 7.5 ug/ml after 48 hrs by Annexin-V-FITC/propidium iodide staining based flow cytometry (reference value: 5.79%). The class given is functional. The gist of the method: as §3
Test [23] deals with MCF7. Briefly: Cell cycle arrest in human MCF7 cells assessed as accumulation at G2 phase at 11.2 ug/ml after 48 hrs by propidium iodide staining based flow cytometry (reference value: 13.24%). The format is functional.
Test [24] relates to MCF7. Briefly: Induction of apoptosis in human MCF7 cells after 48 hrs by Annexin-V-FITC/propidium iodide staining based flow cytometry. The format is functional, cell-based. The gist of the method: as §3
In test [25] the test system is MCF7. Briefly: Induction of apoptosis in human MCF7 cells assessed as live cells at 7.5 ug/ml after 48 hrs by Annexin-V-FITC/propidium iodide staining based flow cytometry (reference value: 70.5%). The format is functional. A digest of the protocol:
as §3

For test [26], the system named is MCF7. Briefly: Induction of apoptosis in human MCF7 cells assessed as necrotic cells at IC50 after 48 hrs by Annexin-V-FITC/propidium iodide staining based flow cytometry (reference value: 5.79%). The class given is functional. The gist of the method: as §3
In test [27] the test system is MCF7. Briefly: Induction of apoptosis in human MCF7 cells assessed as late apoptotic cells at IC50 after 48 hrs by Annexin-V-FITC/propidium iodide staining based flow cytometry (reference value: 15.6%). The format is functional. The gist of the method: as §3

Broadly, the IC50 is the point on the concentration scale where inhibition reaches its midpoint.

As to `Nc1nc(N2CCN(Cc3ccccc3)CC2)sc1C(=O)c1cc2ccccc2oc1=O`, the Activity in [1] turned out to be 198 µMequiv; in test [2] it was 444 µMequiv; in [5], 134 µMequiv; in test [6], 226 µMequiv; in [7], 229 µMequiv; in test [8], 88.5 µMequiv. Also, the IC50 in test [3] came to 31.7 µg/mL (≈ 71 µM); with MCF7 [4] it was 11.6 µg/mL (≈ 26 µM); in the test on SW480 it was 23.4 µg/mL (≈ 52.4 µM); in the test on HepG2, 32 µg/mL (≈ 71.7 µM).
As to `O=C1O[C@H]([C@@H](O)CO)C(O)=C1O` [ASCORBIC ACID], the Activity in test [1] came to 216 µMequiv; in [2] it was 484 µMequiv; in [5], 124 µMequiv; in test [6], 310 µMequiv; in [7], 397 µMequiv; in [8], 74.9 µMequiv. The IC50 in test [3] stood at 9.6 µg/mL (≈ 54.5 µM).
For `COc1cc([C@@H]2c3cc4c(cc3[C@@H](O[C@@H]3O[C@@H]5CO[C@@H](C)O[C@H]5[C@H](O)[C@H]3O)[C@H]3COC(=O)[C@H]23)OCO4)cc(OC)c1O` [ETOPOSIDE], the IC50 stood at 3.1 µg/mL (≈ 5.27 µM) with MCF7 [4], 7.7 µg/mL (≈ 13.1 µM) with SW480 and 6.2 µg/mL (≈ 10.5 µM) with HepG2.
For `Nc1nc(N2CCSCC2)sc1C(=O)c1cc2ccccc2oc1=O`, the Activity in the test with MCF7 [9] is 4.65%; with MCF7 [10], 41.7%; in test [1], 148 µMequiv; in [2] it was 564 µMequiv; in the test on MCF7 [11] it was 89.83%; in the test with MCF7 [12], 9.08%. The Activity was determined as 83.98% in the test on MCF7 [13]; 16.79% with MCF7 [14]; 13.2% with MCF7 [15]; 39.2% with MCF7 [16]; 54.1% with MCF7 [17]; 8.28% in the test with MCF7 [18]. Besides, the Activity in the test on MCF7 [19] was determined as 5.15%; in the test on MCF7 [20] it was 5.9%; in the test with MCF7 [21], 19.2%; in test [5], 86.3 µMequiv; in the test on MCF7 [22], 24.2%; with MCF7 [23], 6.44%. Besides, the Activity was 266 µMequiv in test [6]; “Dose-dependent effect” with MCF7 [24]; 51.5% in the test with MCF7 [25]; 18.3% in the test with MCF7 [26]; 19.2% in the test with MCF7 [27]; 455 µMequiv in [7]. In addition, the Activity in test [8] was found to be 76.3 µMequiv. The half-maximal inhibitory concentration (IC50) in test [3] came out at 23.9 µg/mL (≈ 64 µM); in the test with MCF7 [4] it was 7.5 µg/mL (≈ 20.1 µM); in the test with SW480, 13 µg/mL (≈ 34.8 µM); in the test on HepG2, 16.9 µg/mL (≈ 45.3 µM).
Turning to `Nc1nc(N2CCOCC2)sc1C(=O)c1cc2ccccc2oc1=O`, the Activity in test [1] is 205 µMequiv; in test [2], 605 µMequiv; in test [5], 142 µMequiv; in test [6], 345 µMequiv; in [7], 384 µMequiv; in test [8] it was 111 µMequiv. Besides, the half-inhibitory concentration (IC50) in test [3] is 25.8 µg/mL (≈ 72.2 µM); with MCF7 [4] it was 9.8 µg/mL (≈ 27.4 µM); in the test with SW480, 20.5 µg/mL (≈ 57.4 µM); with HepG2, 34.8 µg/mL (≈ 97.4 µM).
Take `Nc1nc(N2CCOCC2)sc1C(=O)c1cc2cc(Br)ccc2oc1=O`: the Activity in [1] worked out at 110 µMequiv; in [2] it was 248 µMequiv; in test [5] it was 84.3 µMequiv; in test [6], 162 µMequiv; in test [7] it was 212 µMequiv; in test [8], 76.5 µMequiv. The IC50 in test [3] amounted to 34.6 µg/mL (≈ 79.3 µM); in the test on MCF7 [4], 14.6 µg/mL (≈ 33.5 µM); in the test with SW480, 48.7 µg/mL (≈ 112 µM); in the test with HepG2 it was 19.3 µg/mL (≈ 44.2 µM).
Consider `Nc1nc(N2CCSCC2)sc1C(=O)c1cc2cc(Br)ccc2oc1=O`, for which the Activity in test [1] came to 78.5 µMequiv; in test [2], 171 µMequiv; in test [5], 70.5 µMequiv; in test [6], 94.3 µMequiv; in test [7], 164 µMequiv; in test [8] it was 57 µMequiv. Besides, the 50% inhibitory concentration (IC50) is 27.7 µg/mL (≈ 61.2 µM) in [3], 12.5 µg/mL (≈ 27.6 µM) in the test with MCF7 [4], 44.5 µg/mL (≈ 98.4 µM) with SW480 and 29.7 µg/mL (≈ 65.7 µM) with HepG2.
